# Screening data deposited in PubChem by Broad Institute.
# Hits are enriched below; roughly 2.6% of the tested compounds scored in any of these assays.
# Vif imaging – HIV Vif self-association inhibitors, primary screen, imaging, HEK293T, single point | HEK293T cells, Vif self-association by quenched fluorescence, 24 h | 340,000 tested, 0.35% active | inhibition, % at 7.49 µM; in the data active = inhibition above about 50%, passing the limit was not always enough; inconclusive = no clear call, values can overlap the other calls; inactive = below about 31%
# esBAF inh – Bmi1 luciferase reporter increase in mESCs, primary screen, esBAF inhibitor project, mouse ES cells, Bmi1 luciferase knock-in, single point; 24 h; 100% = twice the neutral-well signal; reporter increase, % at 12.5 µM; 350,000 tested, 2% active; AID 602393, 2012; in the data active = activation above about 40%; inconclusive = no clear call, values can overlap the other calls;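 also: 0% = median of the plate's neutral control wells and 100% = double that signal; a rise in the Bmi1 reporter signal indicates esBAF inhibition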
# MITF act – activators of MITF-driven TRPM1 promoter reporter, primary screen, cell-based, SK-MEL-5, luciferase, single point | SK-MEL-5 TRPM1-promoter luciferase, 24 h; % of positive control, neutral wells = 0 | activation, % at 12.5 µM | 300,000 tested, 0.75% active;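 active = mean activation of at least 80% with every replicate also reaching 80%; inconclusive = mean reaches 80% but some replicate falls short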;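 also: 0% = neutral control wells and 100% = parthenolide positive control wells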
# XiGFP reactiv – activators of inactive X chromosome reactivation, primary screen, imaging, XiGFP fibroblasts, GFP high-content imaging, set 2; XiGFP mouse fibroblasts, % GFP-positive cells imaging, 3 d; cells co-treated with 5-aza-dC sensitizer; scaled so ellipticine positive control = 100%; activation, % at 7.58 µM; 360,000 tested, 0.055% active;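 active = mean normalized replicate activation at least 10% and every replicate at or above 10%; inconclusive = only one of the two criteria met; inactive = mean below 10% and not all replicates reach 10%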;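 also: 0% = median of on-plate neutral control wells and 100% = ellipticine 6 µM median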
#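 Assay system: SV40-immortalized XiGFP fibroblast cells, line 68-5-11; buffer or medium: DMEM plus 5-aza-dC sensitizer; compound: one concentration, pinned; timing: compounds 3 days, fix/stain 15 min at room temperature; benchmarks: positive control ellipticine, 6 µM final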
# Wnt bcat act – Wnt/beta-catenin pathway activators, primary screen, cell-based, plate reader, single point; 300,000 tested, 1.2% active; Wnt/beta-catenin reporter cell assay, activator; activation, % at 9.35 µM; in the data active = activation above about 30%, passing the limit was not always enough; inconclusive = no clear call, values can overlap the other calls;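 also: 0% = neutral control wells and 100% = positive control wells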
# The depositor's hits bear a star; ? = inconclusive; . = not tested or not shown.
SMILES,Vif imaging,esBAF inh,MITF act,XiGFP reactiv,Wnt bcat act
COc1ccc(C(=O)/C=C/c2ccccc2C(F)(F)F)cc1,10,14,-15,.,34*
Cc1nn(-c2nc3ccccc3s2)c(C)c1Oc1ccccc1O,.,45*,77,.,.
CC(C)NC(=O)Nc1ccc2c(c1)CC(=O)N([C@H](C)CO)C[C@H](C)[C@H](CN(C)S(=O)(=O)c1cn(C)cn1)O2,.,0,.,0,.
CN(Cc1ccc(F)cc1)Cc1nc(CCc2ccccc2)no1,-11,.,4,0,0
COc1ccc(S(=O)(=O)Nc2ccc3c(c2)CC(=O)N([C@H](C)CO)C[C@@H](C)[C@H](CN(C)C(=O)Nc2ccccc2)O3)cc1,.,2,.,0,.
COC(=O)c1cn[nH]c1NC(=S)Nc1ccccc1C,-6,67*,?,.,10
COc1cccc(-c2ccc3c(c2)O[C@H](CN(C)Cc2cncnc2)[C@H](C)CN([C@@H](C)CO)S3(=O)=O)c1,.,-3,.,-1,.
CC1(C)Nc2ccccc2C(=O)N1c1ccc(Br)cc1,-11,.,.,0,66*
O=C(CC(Nc1ccc(Cl)cc1)C(=O)O)c1ccccc1 (centres undefined),3,.,73,.,47*
Cc1ccn2cc(-c3cccc(NC(=O)c4ccccc4)c3)nc2c1,-8,.,105*,0,17
Cc1ccc(CSCc2nc3ccccc3[nH]2)cc1,.,.,4,0,0
CCS(=O)(=O)c1ccc(C=NNc2nc3ccccc3o2)cc1,-1,.,104*,0,-3
COc1ccc2c3c([nH]c2c1)[C@H](CO)N(Cc1cc(F)ccc1F)CC31CCN(C(=O)C2CCC2)CC1,.,.,.,0,.
C[C@@H]1CCCCO[C@@H](CN(C)C(=O)Cc2ccccc2)[C@@H](C)CN([C@@H](C)CO)C(=O)c2cc(NC(=O)CCC(F)(F)F)ccc2O1,.,4,.,0,.
CCn1c(=O)c(C(=O)NCc2ccc(Cl)cc2)c(O)c2ccccc21,1,12,.,0,43*
COc1ccc(-c2cc(C(=O)NCc3cccs3)no2)cc1,-1,42*,92*,0,?
COc1cc(C=O)ccc1OCc1ccccc1Br,.,.,42,0,23
CC(C)NC(=O)Nc1ccc2c(c1)C(=O)N([C@H](C)CO)C[C@H](C)[C@@H](CN(C)C(=O)Nc1ccc3c(c1)OCO3)OCCCC[C@@H](C)O2,.,2,.,0,.
O=C1N=c2ccccc2=C1c1sc(Nc2cccc(O)c2)nc1O,-4,51*,.,0,1
Cc1occc1-c1nnc(SCC(=O)Nc2ccccc2)n1Cc1ccccc1,-2,46*,5,.,.
COc1cccc2cc(-c3ccccc3)oc12,14,34,.,0,23
Cc1ccc2c(COC(=O)c3n[nH]c4ccccc34)cc(=O)oc2c1,-5,69*,.,.,.
COc1ccc(OCc2cc(C(=O)N(C)CC3CCCCO3)no2)c(Cl)c1 (centres undefined),-8,41*,44,0,19
O=C(N=Nc1c(O)[nH]c2ccccc12)c1ccc2c(c1)OCO2,10,.,0,0,46*
Cc1cc(NC(=O)c2ccoc2C)ccc1Br,-4,88*,86*,-1,57*
SMILES,Vif imaging,esBAF inh,MITF act,XiGFP reactiv,Wnt bcat act
CO[C@@H]1CN(C)C(=O)c2ccc(NS(=O)(=O)c3cn(C)cn3)cc2OC[C@H](C)N(C)C[C@H]1C,.,-3,.,0,.
O=C(NCC1CCCCC1)[C@H]1[C@H](CO)[C@H]2Cn3c(ccc(-c4cccnc4)c3=O)[C@@H]1N2,.,.,.,1,.
N#CC1(c2ccc(NC(=O)c3ccccc3)cc2)CCCC1,4,19,40,.,.
Cc1csc(Nc2ccc(Cl)cc2)n1,-3,76*,78,0,11
Cc1noc(C)c1NC(=O)Nc1cccc2c1O[C@@H](CN(C)C)[C@H](C)CN([C@H](C)CO)C2=O,.,2,.,-1,.
CCCc1cc2c(=O)c(-c3ccccn3)c(C)oc2cc1O,6,10,-10,.,1
COc1ccc(NC(=O)N(C)C[C@H]2Oc3c(cccc3N(C)C)C(=O)N([C@H](C)CO)C[C@@H]2C)cc1,.,1,.,0,.
CO[C@@H]1CN(C)C(=O)c2ccc(NC(=O)Cc3ccccc3)cc2OC[C@@H](C)N(C)C[C@H]1C,.,-8,.,0,.
COc1ccccc1CN1[C@@H](CO)[C@@H](c2ccccc2)C12CN(C(=O)c1ccccn1)C2,.,.,.,0,.
OCC1CCCN(C(=S)Nc2ccc(Oc3ccccc3)cc2)C1 (centres undefined),-15,82*,53,0,9
CCC1=NN(C(=O)c2ccccc2O)C(O)(c2ccccc2)C1 (centres undefined),-8,87*,.,0,2
N#C/C(=N\Nc1ccc(Br)cc1)C(=N)N1CCOCC1,3,56*,92*,0,12
C[C@H](CO)N1C[C@H](C)[C@H](CN(C)C(=O)Cc2cccnc2)Oc2ncc(-c3cccnc3)cc2C1=O,.,6,.,0,.
O=C(CN1C(=O)NC2(CCCCCC2)C1=O)c1ccccc1,3,-12,-4,0,4
C[C@@H]1CCCCO[C@@H](CN(C)C(=O)C2CCCCC2)[C@H](C)CN([C@H](C)CO)C(=O)c2cc(NC(=O)c3ccncc3)ccc2O1,.,6,.,-1,.
Cc1cn(CCC(=O)Nc2ccccc2N2CCOCC2)c2ccccc12,-4,.,.,0,-2
c1ccc(-c2csc(-c3cccnc3)n2)cc1,0,.,31,0,-1
C[C@H](CO)N1C[C@H](C)[C@H](CN(C)Cc2ccc3c(c2)OCO3)Oc2ncc(-c3cc4ccccc4o3)cc2C1=O,.,.,.,0,.
O=C(CCCN1C(=O)c2cccnc2C1=O)Nc1ccc(Br)cc1,59*,-2,-21,0,0
COc1cc(/C=C2/C(=N)N3C=CSC3=NC2=O)ccc1OCCOc1ccc(NC(C)=O)cc1,61*,.,70,0,-4
O=C(/C=C/c1ccccc1)Nc1cccnc1,-1,31,.,0,39*
C/C(=N\NC(=O)c1cc(C(C)C)[nH]n1)c1ccncc1,6,24,12,0,-1
COCC(=O)Nc1ccc2c(c1)C(=O)N(C)C[C@@H](OC)[C@@H](C)CN(C(=O)NC(C)C)[C@H](C)CO2,.,1,.,0,.
Cc1ccc(S(=O)(=O)N(C)C[C@@H]2Oc3ccc(NC(=O)CCCN(C)C)cc3CC(=O)N([C@H](C)CO)C[C@H]2C)cc1,.,-3,.,0,.
COc1cccc(CC(=O)Nc2ccc3c(c2)OC2(CCCC2)O3)c1,-10,42*,19,0,3
